Data published in ChEMBL document CHEMBL4425122, “Discovery of 1-(1H-Pyrazolo[4,3-c]pyridin-6-yl)urea Inhibitors of Extracellular Signal-Regulated Kinase (ERK) for the Treatment of Cancers” (J Med Chem, 2016).
In brackets after ≈: the same amount, converted by molar mass. Activity calls are given as the source filed them. No cut-off for these calls is given here.

Legend:
[1] = Solubility in human FaSSIF at pH 6.5; format: physicochemical
Outline: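 Solubility measured in human fasted-state simulated intestinal fluid at pH 6.5.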

[2] = test system: A375-SM; test: Antiproliferative activity against human A375SM cells harboring BRAF V600E mutant measured after 96 hrs by Cell Titer-Glo assay; format: functional, cell-based
Outline: (§1)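 Cells in DMEM/10 mM HEPES/10% FBS added after compound, incubated 96 h at 37 °C, 5% CO2; equilibrated 15 min at room temperature, viability by CellTiter-Glo luminescence. IC50 from 10-point, 3-fold titration curves.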

[3] = Inhibition of ERK (unknown origin) assessed as inhibition of RSK phosphorylation; design: species or system Homo sapiens
[4] = Inhibition of ERK human A375 cells assessed as inhibition of RSK phosphorylation measured after 4 hrs by mesoscale electrochemiluminescent sandwich assay; settings: A-375, 4 h
[5] = target: Mitogen-activated protein kinase 1 (Mus musculus, UniProt P63085); test: Inhibition of mouse ERK2 preincubated for 15 mins followed by addition of IMAP peptide substrate and ATP measured after 60 mins by IMAP-FP assay
Sequence of Mitogen-activated protein kinase 1 (Mus musculus, UniProt P63085) (P63085 whole entry): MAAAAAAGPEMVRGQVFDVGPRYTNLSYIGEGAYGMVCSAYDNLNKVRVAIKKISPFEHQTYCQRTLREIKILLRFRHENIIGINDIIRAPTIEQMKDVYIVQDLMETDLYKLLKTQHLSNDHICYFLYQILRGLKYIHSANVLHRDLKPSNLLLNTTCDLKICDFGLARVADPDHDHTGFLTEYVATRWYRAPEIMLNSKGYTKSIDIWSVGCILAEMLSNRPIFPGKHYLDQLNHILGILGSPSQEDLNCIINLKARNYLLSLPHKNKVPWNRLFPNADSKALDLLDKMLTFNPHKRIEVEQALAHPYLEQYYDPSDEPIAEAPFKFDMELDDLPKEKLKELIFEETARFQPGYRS

[6] = species on record: Homo sapiens; test: Selectivity ratio, ratio of IC50 for human ERK2 to IC50 for RAF1 (unknown origin)
[7] = species on record: Homo sapiens; test: Selectivity ratio, ratio of IC50 for human ERK2 to IC50 for COT (unknown origin)
[8] = Inhibition of ERK in human A375SM cells harboring BRAF V600E mutant assessed as inhibition of RSK phosphorylation measured after 4 hrs by mesoscale electrochemiluminescent sandwich assay; format: cell-based; settings: A375-SM
Outline: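 A375SM (BRAF V600E melanoma) cells, 10,000 per well, treated 4 h; lysed 20 min at 4 °C in Tris/NaCl/EGTA/EDTA/Triton/NaF buffer with protease and phosphatase inhibitors. Lysate captured with biotin anti-RSK1 on streptavidin MSD plate, detected with SULFO-TAG anti-pRSK (pThr359/Ser363) overnight at 4 °C; electrochemiluminescence read. IC50 from 11-point titration.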

[9] = species on record: Homo sapiens; test: Selectivity ratio, ratio of IC50 for human ERK2 to IC50 for BRAF (unknown origin)
[10] = species on record: Homo sapiens; test: Selectivity ratio, ratio of IC50 for human ERK2 to IC50 for MEK1 (unknown origin)
[11] = target: Mitogen-activated protein kinase 1 (Homo sapiens, UniProt P28482); test: Inhibition of human ERK2 preincubated for 15 mins followed by addition of IMAP peptide substrate and ATP measured after 60 mins by IMAP-FP assay
Sequence of Mitogen-activated protein kinase 1 (Homo sapiens, UniProt P28482) (P28482 whole entry): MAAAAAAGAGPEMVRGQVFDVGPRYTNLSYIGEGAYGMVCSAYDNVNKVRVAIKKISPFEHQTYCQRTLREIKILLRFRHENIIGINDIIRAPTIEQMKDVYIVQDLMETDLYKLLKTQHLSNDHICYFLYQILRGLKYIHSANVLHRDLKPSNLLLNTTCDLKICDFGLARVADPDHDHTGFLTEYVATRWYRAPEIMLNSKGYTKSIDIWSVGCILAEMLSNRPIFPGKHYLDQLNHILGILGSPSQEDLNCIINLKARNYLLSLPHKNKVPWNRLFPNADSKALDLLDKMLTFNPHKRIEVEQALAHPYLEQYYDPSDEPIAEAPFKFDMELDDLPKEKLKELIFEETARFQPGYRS
Outline: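 Final: 0.5 nM hERK2, 900 nM unlabeled + 80 nM labeled peptide, 30 µM ATP; 60 min, quenched with IMAP beads in binding buffer with 24 mM NaCl, read by fluorescence polarization after 60 min.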

[12] = Plasma concentration in mouse xenografted with human A375SM cells at 100 mg/kg, po administered qd for 20 days measured after 2 hrs of final dose; format: ADME, organism-based
Outline: (§2)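 A375SM xenograft mice given 100 mg/kg QD orally in PEG300:H2O (50:50 v/v) for 20 days; after final dose on day 20, blood taken at several time points from this arm and vehicle arm for compound exposure and pRSK and pERK levels.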

[13] = AUC in mouse xenografted with human A375SM cells at 100 mg/kg, po qd measured on day 20; format: ADME, organism-based; settings: in vivo
Outline: (§3)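 Mice bearing A375SM xenografts dosed orally in PEG300:H2O (50:50 v/v) at 25 or 50 mg/kg BID or 100 mg/kg QD for 20 days, vehicle arm for comparison; tumor volume followed versus vehicle. Plasma exposure (AUC, Cmax, Tmax) measured on day 20.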

[14] = target: Dual specificity mitogen-activated protein kinase kinase; MEK1/2 (Homo sapiens, UniProt P36507+Q02750); test: Inhibition of MEK in human A375 cells assessed as inhibition of ERK phosphorylation; format: cell-based
[15] = species on record: Homo sapiens; test: Selectivity ratio, ratio of IC50 for recombinant human GST-tagged ERK2 expressed in Escherichia coli to IC50 for FLT4 (unknown origin)
Outline: (§4)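 Part of a counter-screen panel of 101 kinases. Fold selectivity is each kinase's IC50 relative to the IC50 from the Invitrogen ERK2 assay.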

[16] = AUC in mouse xenografted with human A375SM cells at 25 mg/kg, po bid measured on day 20; format: ADME, organism-based; settings: in vivo; outline: as §3
[17] = Plasma concentration in mouse xenografted with human A375SM cells at 100 mg/kg, po administered qd for 20 days measured after 12 hrs of final dose; format: ADME, organism-based; outline: as §2
[18] = Half life in rat at 0.5 mg/kg, iv; format: ADME, organism-based; settings: in vivo
Outline: (§5)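 Rats dosed IV at 0.5 mg/kg as solution in PEG400:H2O (60:40 v/v).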

[19] = Dose normalized AUC in rat at 0.5 mg/kg, iv; format: ADME, organism-based; settings: in vivo
[20] = Oral bioavailability in rat at 1 mg/kg; format: ADME, organism-based; settings: in vivo
Outline: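 Rats dosed PO at 1 mg/kg as solution in PEG400:H2O (60:40 v/v).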

[21] = Plasma concentration in mouse xenografted with human A375SM cells at 100 mg/kg, po administered qd for 20 days measured after 24 hrs of final dose; format: ADME, organism-based; outline: as §2
[22] = target: Cytochrome P450 3A4 (Homo sapiens, UniProt P08684); test: Inhibition of CYP3A4 (unknown origin); format: ADME
Sequence of Cytochrome P450 3A4 (P08684 whole entry): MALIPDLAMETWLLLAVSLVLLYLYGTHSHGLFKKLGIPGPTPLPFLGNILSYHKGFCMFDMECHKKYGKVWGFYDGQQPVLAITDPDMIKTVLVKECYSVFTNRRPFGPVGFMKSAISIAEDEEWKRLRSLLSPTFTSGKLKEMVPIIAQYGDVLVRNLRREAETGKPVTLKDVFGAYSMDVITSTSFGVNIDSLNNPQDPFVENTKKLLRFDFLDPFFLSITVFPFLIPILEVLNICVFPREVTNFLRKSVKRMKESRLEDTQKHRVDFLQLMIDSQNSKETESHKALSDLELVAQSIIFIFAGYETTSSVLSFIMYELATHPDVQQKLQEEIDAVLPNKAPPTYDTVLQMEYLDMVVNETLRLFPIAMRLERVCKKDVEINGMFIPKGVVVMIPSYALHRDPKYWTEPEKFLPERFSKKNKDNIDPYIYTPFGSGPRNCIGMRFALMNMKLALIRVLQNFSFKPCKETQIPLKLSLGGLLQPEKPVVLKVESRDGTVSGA

[23] = Plasma concentration in mouse xenografted with human A375SM cells at 100 mg/kg, po administered qd for 20 days measured after 6 hrs of final dose; format: ADME, organism-based; outline: as §2
[24] = species on record: Homo sapiens; test: Selectivity ratio, ratio of IC50 for recombinant human GST-tagged ERK2 expressed in Escherichia coli to IC50 for ERK1 (unknown origin); outline: as §4
[25] = target: Voltage-gated inwardly rectifying potassium channel KCNH2 (Homo sapiens, UniProt Q12809); test: Inhibition of human ERG
Sequence of Voltage-gated inwardly rectifying potassium channel KCNH2 (Q12809 whole entry): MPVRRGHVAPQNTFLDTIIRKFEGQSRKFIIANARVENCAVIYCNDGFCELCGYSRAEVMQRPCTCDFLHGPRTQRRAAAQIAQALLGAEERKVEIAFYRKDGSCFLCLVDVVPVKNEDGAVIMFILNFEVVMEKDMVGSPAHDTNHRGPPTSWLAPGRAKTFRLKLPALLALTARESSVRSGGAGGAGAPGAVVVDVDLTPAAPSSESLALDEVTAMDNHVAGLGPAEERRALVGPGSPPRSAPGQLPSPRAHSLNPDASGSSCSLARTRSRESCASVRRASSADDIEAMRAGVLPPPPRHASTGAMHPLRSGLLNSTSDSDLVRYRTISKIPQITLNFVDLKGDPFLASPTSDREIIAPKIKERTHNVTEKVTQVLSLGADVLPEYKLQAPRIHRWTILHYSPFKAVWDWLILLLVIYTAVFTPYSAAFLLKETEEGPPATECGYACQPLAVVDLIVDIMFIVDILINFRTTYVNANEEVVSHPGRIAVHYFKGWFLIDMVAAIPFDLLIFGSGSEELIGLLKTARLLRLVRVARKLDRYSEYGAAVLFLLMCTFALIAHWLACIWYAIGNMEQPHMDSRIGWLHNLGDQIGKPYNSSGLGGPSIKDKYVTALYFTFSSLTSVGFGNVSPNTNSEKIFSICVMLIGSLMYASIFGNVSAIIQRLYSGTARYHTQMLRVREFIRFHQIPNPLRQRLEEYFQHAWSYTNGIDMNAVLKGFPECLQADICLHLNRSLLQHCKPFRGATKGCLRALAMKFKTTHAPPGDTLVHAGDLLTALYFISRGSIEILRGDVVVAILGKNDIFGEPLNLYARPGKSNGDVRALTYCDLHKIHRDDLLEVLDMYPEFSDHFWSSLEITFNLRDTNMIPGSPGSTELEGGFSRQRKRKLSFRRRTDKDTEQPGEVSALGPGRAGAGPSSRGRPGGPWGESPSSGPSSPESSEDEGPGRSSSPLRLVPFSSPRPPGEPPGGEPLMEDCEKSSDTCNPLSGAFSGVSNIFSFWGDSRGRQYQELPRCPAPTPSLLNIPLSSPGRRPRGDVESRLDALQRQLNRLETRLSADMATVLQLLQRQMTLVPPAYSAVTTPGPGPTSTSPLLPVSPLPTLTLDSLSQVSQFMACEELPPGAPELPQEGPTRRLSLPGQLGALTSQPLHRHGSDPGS

[26] = species on record: Homo sapiens; test: Selectivity ratio, ratio of IC50 for recombinant human GST-tagged ERK2 expressed in Escherichia coli to IC50 for MELK (unknown origin); outline: as §4
[27] = Tmax in mouse xenografted with human A375SM cells at 50 mg/kg, po bid; format: ADME, organism-based; settings: in vivo; outline: as §3
[28] = Cmax in mouse xenografted with human A375SM cells at 50 mg/kg, po bid measured on day 20; format: ADME, organism-based; design: dose 50 mg/kg, route oral; settings: in vivo; outline: as §3
[29] = species on record: Homo sapiens; test: Selectivity ratio, ratio of IC50 for recombinant human GST-tagged ERK2 expressed in Escherichia coli to IC50 for BRAF (unknown origin)
Outline: (§6)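 Kinase counter-screen using a coupled format: the kinase's effect was read as activity of downstream ERK. Fold selectivity is the kinase IC50 relative to the IC50 from the Invitrogen ERK2 assay.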

[30] = test system: A375-SM; test: Antitumor activity against human A375SM cells xenografted in mouse assessed as tumor regression compound administered orally for 20 days measured after final dosage relative to vehicle treated control; format: functional
[31] = species on record: Homo sapiens; test: Selectivity ratio, ratio of IC50 for recombinant human GST-tagged ERK2 expressed in Escherichia coli to IC50 for MEK1 (unknown origin); outline: as §6
[32] = Cmax in mouse xenografted with human A375SM cells at 25 mg/kg, po bid measured on day 20; format: ADME, organism-based; design: dose 25 mg/kg, route oral; settings: in vivo; outline: as §3
[33] = species on record: Homo sapiens; test: Selectivity ratio, ratio of IC50 for recombinant human GST-tagged ERK2 expressed in Escherichia coli to IC50 for PDGFRalpha D842V mutant (unknown origin); outline: as §4
[34] = species on record: Homo sapiens; test: Selectivity ratio, ratio of IC50 for recombinant human GST-tagged ERK2 expressed in Escherichia coli to IC50 for PDGFRalpha V561D mutant (unknown origin); outline: as §4
[35] = Tmax in mouse xenografted with human A375SM cells at 25 mg/kg, po bid; format: ADME, organism-based; settings: in vivo; outline: as §3
[36] = test system: A375-SM; test: Antitumor activity against human A375SM cells xenografted in mouse assessed as tumor growth inhibition at 25 mg/kg, po administered bid for 20 days measured after final dosage relative to vehicle treated control; format: functional; settings: 480 h, read-out: TGI; outline: as §3
[37] = test system: A375-SM; test: Antitumor activity against human A375SM cells xenografted in mouse assessed as tumor regression at 100 mg/kg, po administered qd for 20 days measured after final dosage relative to vehicle treated control; format: functional; outline: as §3
[38] = species on record: Homo sapiens; test: Selectivity ratio, ratio of IC50 for recombinant human GST-tagged ERK2 expressed in Escherichia coli to IC50 for MEK2 (unknown origin); outline: as §4
[39] = Plasma clearance in rat at 0.5 mg/kg, iv; format: ADME, organism-based; outline: as §5
[40] = test system: CHL-1; test: Antiproliferative activity against human CHL-1 cells measured after 96 hrs by Cell Titer-Glo assay; format: functional, cell-based; settings: CHL-1, 96 h; outline: as §1
[41] = Tmax in mouse xenografted with human A375SM cells at 100 mg/kg, po qd; format: ADME, organism-based; settings: in vivo; outline: as §3
[42] = Plasma concentration in mouse xenografted with human A375SM cells at 100 mg/kg, po administered qd for 20 days measured after 8 hrs of final dose; format: ADME, organism-based; outline: as §2
[43] = AUC in mouse xenografted with human A375SM cells at 50 mg/kg, po bid measured on day 20; format: ADME, organism-based; settings: in vivo; outline: as §3
[44] = test system: Mus musculus; test: In vivo inhibition of MEK in mouse xenografted with human A375SM cells assessed as inhibition ERK phosphorylation at 100 mg/kg, po administered qd for 20 days measured after 2 to 24 hrs post final dosage; format: functional, organism-based; outline: as §2
[45] = test system: A375-SM; test: Antitumor activity against human A375SM cells xenografted in mouse assessed as tumor regression at 50 mg/kg, po administered bid for 20 days measured after final dosage relative to vehicle treated control; format: functional; outline: as §3
[46] = Volume of distribution at steady state in rat at 0.5 mg/kg, iv; format: ADME, organism-based; settings: in vivo, read-out: Vdss; outline: as §5
[47] = Protein binding in rat plasma; format: ADME, cell-free; settings: read-out: PPB (converted)
[48] = test system: Mus musculus; test: In vivo inhibition of ERK in mouse xenografted with human A375SM cells assessed as inhibition RSK phosphorylation at 100 mg/kg, po administered qd for 20 days measured after 2 to 24 hrs post final dosage; format: functional, organism-based; outline: as §2
[49] = Cmax in mouse xenografted with human A375SM cells at 100 mg/kg, po qd measured on day 20; format: ADME, organism-based; design: dose 100 mg/kg, route oral; settings: in vivo; outline: as §3

`O=C(Nc1ccc2[nH]nc(-c3ccncc3)c2c1)[C@@H]1CCN(CC(=O)N2CCN(c3ccc(-c4ncccn4)cc3)CC2)C1` showed a solubility [1] of 38 µM (≈ 22.3 µg/mL), an IC50 [2] of 39 nM and an IC50 [3] of 57 nM.
For `Cc1cc(-c2n[nH]c3cc(NC(=O)NCCc4ccccc4)ncc23)ccn1`, the IC50 [4] was 110 nM.
With `Cc1cc(-c2n[nH]c3cc(NC(=O)NCc4ccccc4)ncc23)ccn1` the IC50 [5] was 0.2 nM, the Ratio IC50 [6] was less than 100 and the Ratio IC50 [7] was less than 100. It also gave an IC50 [8] of 220 nM, a Ratio IC50 [9] of less than 100 and a Ratio IC50 [10] of less than 100. The IC50 [11] was 0.9 nM.
`Cc1cc(-c2n[nH]c3cc(NC(=O)N[C@H](C)c4ccccc4)ncc23)ccn1` gave a concentration at 2 h [12] of 20 µM, an AUC [13] of 320 µM·h and an IC50 [14] greater than 10000 nM. The Ratio IC50 [15] was less than 100, the AUC [16] was 95 µM·h and the concentration at 12 h [17] was 1.6 µM. The half-life [18] was 0.7 h, the AUC/dose [19] was 1.3 µM·h/mg/kg and the bioavailability [20] was 12%. It also gave a concentration at 24 h [21] of 0.1 µM, an IC50 [22] of 3900 nM and a concentration at 6 h [23] of 5.2 µM. It also gave a solubility [1] of 18 µM (≈ 6.7 µg/mL), a Ratio IC50 [24] of less than 100 and an IC50 [25] greater than 20000 nM. It also gave an IC50 [8] of 70 nM, an IC50 [2] of 43 nM and a Ratio IC50 [26] of less than 100. For the same compound, the Tmax [27] was 11 h, the Cmax [28] was 23 µM and the Ratio IC50 [29] was less than 100. For the same compound, the Activity [30] was “Dose-dependent effect”, the Ratio IC50 [31] was less than 100 and the IC50 [11] was 0.2 nM. It also gave a Cmax [32] of 12 µM, a Ratio IC50 [33] of less than 100 and a Ratio IC50 [34] of less than 100. For the same compound, the Tmax [35] was 11 h, the inhibition in vivo at 25 mg/kg [36] was 82% and the Activity [37] was 42%. For the same compound, the IC50 [3] was 77 nM, the Ratio IC50 [38] was less than 100 and the clearance [39] was 35 mL/min/kg. The IC50 [40] was 1300 nM, the Tmax [41] was 4 h and the concentration at 8 h [42] was 6.7 µM. The AUC [43] was 240 µM·h, the inhibition [44] was “inactive” and the Activity [45] was 47%. The Vd [46] was 1.7 L/kg, the fraction unbound [47] was 0.012 and the inhibition [48] was “Active”. It also gave a Cmax [49] of 27 µM.
For `Cc1cc(-c2n[nH]c3cc(NC(=O)N[C@@H](C)c4ccccc4)ncc23)ccn1`, the IC50 [4] was 1800 nM.
